The values below come from ChEMBL document CHEMBL1123394, “Systematic synthesis and biological evaluation of alpha- and beta-D-xylofuranosyl nucleosides of the five naturally occurring bases in nucleic acids and related analogues” (J Med Chem, 1986).

Holding throughout (assay type): functional
Experiment [1] has as its system Vero. Kind of experiment: Antiviral activity was measured against forest virus in african green monkey kidney (Vero B) cells. Particulars: Chlorocebus sabaeus. An outline of the steps: (§1)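 Inhibition of virus-induced cytopathogenicity scored in cell culture monolayers. Test compounds dissolved in growth medium at 100, 10, or 1 μg/mL or less.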
Experiment [2] has as its system HeLa. Description: Concentration required for microscopically detectable alteration of the normal cell morphology in HeLa cells. Particulars: Homo sapiens. The essentials: (§2)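 Host-cell morphology inspected microscopically for detectable alteration, with compounds in growth medium at up to 200 or 400 μg/mL.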
A short description of experiment [3]: Antiviral activity was measured against vaccinia virus in rabbit kidney cells. Particulars: Oryctolagus cuniculus. The essentials:
(§3)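 Inhibition of virus-induced cytopathogenicity in cell culture. Compounds were dissolved in growth medium at 100, 10 or 1 μg/mL or less.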

The test system of experiment [4] is HeLa. Kind of experiment: Antiviral activity was measured against polio virus-1 in HeLa cells. Particulars: Homo sapiens. The essentials: as §3
Experiment [5] has as its system Vero. Description: Antiviral activity was measured against Sindbis virus in african green monkey kidney (Vero B) cells. The following applies: Chlorocebus sabaeus. An outline of the steps: as §1
The subject of experiment [6] is WI-38. Description: Antiviral activity was measured against Rhino virus-1A in human diploid (WI-38) cells. An outline of the steps: as §1
Experiment [7] concerns Vero. Kind of experiment: Antiviral activity was measured against Reo virus-1 in african green monkey kidney (Vero B) cells. Particulars: Chlorocebus sabaeus. The essentials: as §1
The test system of experiment [8] is HeLa. Kind of experiment: Antiviral activity was measured against Coxsackie virus B4 in HeLa cells. Particulars: Homo sapiens. An outline of the steps: as §3
Experiment [9] concerns HeLa. Kind of experiment: Antiviral activity was measured against vesicular stomatitis virus in HeLa cells. Particulars: Homo sapiens. An outline of the steps: as §3
Experiment [10] in a line: Concentration required for microscopically detectable alteration of the normal cell morphology in PRK cells. The following applies: Oryctolagus cuniculus. The essentials: as §2
Experiment [11] relates to WI-38. Description: Concentration required for microscopically detectable alteration of the normal cell morphology in Wi-38 cells. The following applies: Homo sapiens. The essentials: as §2
Experiment [12] is described as follows: Antiviral activity was measured against Herpes simplex virus (HSV-2 G) in rabbit kidney cells. Particulars: Oryctolagus cuniculus. An outline of the steps: as §1
Experiment [13] in a line: Antiviral activity was measured against vesicular stomatitis virus in rabbit kidney cells. The following applies: Oryctolagus cuniculus. An outline of the steps:
as §3

Experiment [14] has as its system Vero. Description: Concentration required for microscopically detectable alteration of the normal cell morphology in Vero B cells. The following applies: Chlorocebus sabaeus. The essentials: as §2
The subject of experiment [15] is Vero. Description: Antiviral activity was measured against Parainfluenza virus-3 in african green monkey kidney (Vero B) cells. The following applies: Chlorocebus sabaeus. An outline of the steps: as §1
For experiment [16], the system named is Vero. Description: Antiviral activity was measured against Coxsackie virus B4 in african green monkey kidney (Vero B) cells. The following applies: Chlorocebus sabaeus. An outline of the steps:
as §1

Experiment [17] deals with WI-38. Kind of experiment: Antiviral activity was measured against Rhino virus-9 in human diploid (WI-38) cells. An outline of the steps:
as §1

The nature of experiment [18]: Antiviral activity was measured against Herpes simplex virus (HSV-1 KOS) in rabbit kidney cells. The following applies: Oryctolagus cuniculus. The essentials:
as §3

Experiment [19] can be described thus: Number of living cells on the proliferation of mouse myeloma cells SP2 was measured at concentration 1 ug/mL at 0h. An outline of the steps:
(§4)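 Mouse myeloma SP2 cells seeded at 123 × 10^3 cells and exposed to compound at 1, 10 or 100 μg/mL in growth medium. Living cells counted at 0, 48 and 96 h alongside untreated controls.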

The nature of experiment [20]: Concentration required to reduce protein synthesis in primary rabbit kidney cells usingi [3H2-4,5]leucine incorporation. The following applies: Oryctolagus cuniculus, read-out: ID50 (the source's name). The essentials: (§5)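 Primary rabbit kidney cells with compounds in growth medium at 100, 10, or 1 μg/mL or less. Cell number and incorporation of [3H-methyl]dThd (DNA), [3H-5]Urd (RNA) or [3H2-4,5]leucine (protein) measured. ID50 taken as the dose giving 50% reduction in cell number or in DNA, RNA or protein synthesis.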

Experiment [21] is described as follows: Concentration required to reduce RNA synthesis in primary rabbit kidney cells using [3H-5]-Urd incorporation. The following applies: Oryctolagus cuniculus, read-out: ID50 (the source's name). An outline of the steps: as §5
A short description of experiment [22]: Number of living cells on the proliferation of mouse myeloma cells SP2 was measured at concentration 100 ug/mL at 48 hr. The essentials: as §4
Experiment [23] is described as follows: Number of living cells on the proliferation of mouse myeloma cells SP2 was measured at concentration 1 ug/mL at 96 h. An outline of the steps: as §4
Experiment [24] is described as follows: Number of living cells on the proliferation of mouse myeloma cells SP2 was measured at concentration 100 ug/mL at 96 h. An outline of the steps: as §4
A short description of experiment [25]: Concentration required to reduce DNA synthesis in primary rabbit kidney cells using [3H-Methyl]-dThd incorporation. Particulars: Oryctolagus cuniculus, read-out: ID50 (the source's name). The essentials: as §5
Experiment [26] can be described thus: Number of living cells on the proliferation of mouse myeloma cells SP2 was measured at concentration 10 ug/mL at 96 h. The essentials:
as §4

The nature of experiment [27]: Number of living cells on the proliferation of mouse myeloma cells SP2 was measured at concentration 10 ug/mL at 48 hr. An outline of the steps:
as §4

Experiment [28] in a line: Number of living cells on the proliferation of mouse myeloma cells SP2 was measured at concentration 100 ug/mL at 0h. An outline of the steps: as §4
A short description of experiment [29]: Dose required to reduce primary rabbit kidney cell growth. The following applies: Oryctolagus cuniculus, read-out: ID50 (the source's name). An outline of the steps: as §5
Experiment [30] is described as follows: Number of living cells on the proliferation of mouse myeloma cells SP2 was measured at concentration 1 ug/mL at 48 hr. The essentials: as §4
Experiment [31] has as its system HeLa. Kind of experiment: Antiviral activity was measured against Vesicular stomatitis virus in HeLa cells. Particulars: Homo sapiens. An outline of the steps: as §3
Experiment [32] in a line: Antiviral activity was measured against Vesicular stomatitis virus in rabbit kidney cells. The following applies: Oryctolagus cuniculus. An outline of the steps: as §3
Experiment [33] can be described thus: Antiviral activity was measured against Vaccinia virus in rabbit kidney cells. Particulars: Oryctolagus cuniculus. The essentials:
as §3

In experiment [34] the test system is HeLa. Kind of experiment: Antiviral activity was measured against Polio virus-1 in HeLa cells. The following applies: Homo sapiens. The essentials:
as §3

Molecules are shown by their SMILES. Values after ≈ are worked out from the molar mass of the structure shown.

Consider `Nc1ncnc2c1ccn2[C@@H]1O[C@H](CO)[C@@H](O)[C@H]1O` [TUBERCIDIN], for which the MCC was more than 0.4 µg/mL in the experiment with Vero [1]; not below 1 µg/mL in the experiment on HeLa [2]; more than 0.1 µg/mL in experiment [3]; 0.2 µg/mL with HeLa [4]; more than 0.1 µg/mL with Vero [5]; 0.01 µg/mL in the experiment on WI-38 [6]. Moreover, the MCC was 0.1 µg/mL with Vero [7]; 0.2 µg/mL in the experiment on HeLa [8]; 0.07 µg/mL in the experiment with HeLa [9]; not below 0.4 µg/mL in [10]; 0.4 µg/mL with WI-38 [11]; more than 0.1 µg/mL in experiment [12]. In addition, the MCC in [13] was 0.07 µg/mL; in the experiment on Vero [14], not below 0.4 µg/mL; in the experiment with Vero [15], 0.2 µg/mL; in the experiment with Vero [16], more than 0.1 µg/mL; with WI-38 [17] it was 0.007 µg/mL; in experiment [18], more than 0.1 µg/mL.

`Nc1ncnc2c1ncn2[C@@H]1O[C@H](CO)[C@H](O)[C@H]1O`: the “No. of living cells” value stood at 0.123 in experiment [19]; 0.008 in experiment [22]; 1.368 in experiment [23]; 0 in [24]; 0.4 in experiment [26]; 0.048 in experiment [27]. The results for the “No. of living cells” value in [28] and in [30] were 0.123 and 0.864, respectively. Further, the MCC is more than 40 µg/mL in the experiment on Vero [1]; 100 µg/mL in the experiment on HeLa [2]; more than 40 µg/mL in the experiment with Vero [5]; 20 µg/mL with WI-38 [6]; more than 40 µg/mL with Vero [7]; more than 40 µg/mL in the experiment on HeLa [8]. Further, the MCC was more than 100 µg/mL in experiment [10]; 200 µg/mL in the experiment on WI-38 [11]; more than 40 µg/mL in experiment [12]; more than 100 µg/mL with Vero [14]; more than 40 µg/mL in the experiment with Vero [15]; more than 40 µg/mL in the experiment with Vero [16]. Besides, the MCC in the experiment on WI-38 [17] was 20 µg/mL; in experiment [18], more than 40 µg/mL. For the same compound, the IC50 in experiment [20] came to 37 µg/mL (≈ 138 µM); in [21], 46 µg/mL (≈ 172 µM); in [25] it was 17 µg/mL (≈ 63.6 µM); in [29], 23 µg/mL (≈ 86.1 µM).

`NC(=O)c1ncn([C@@H]2O[C@H](CO)[C@@H](O)[C@H]2O)n1` [RIBAVIRIN]: the MCC in the experiment on HeLa [31] was 20 µg/mL; in the experiment with Vero [1] it was 70 µg/mL; in the experiment with HeLa [2], not below 400 µg/mL; in experiment [32], 100 µg/mL; with Vero [5], 70 µg/mL; in [33] it was 7 µg/mL. Further, the MCC in the experiment with WI-38 [6] was 150 µg/mL; in the experiment with HeLa [34], 70 µg/mL; in the experiment on Vero [7], 7 µg/mL; in the experiment on HeLa [8], 70 µg/mL; in experiment [10], more than 400 µg/mL; with WI-38 [11], more than 400 µg/mL. Further, the MCC was more than 400 µg/mL in experiment [12]; not below 400 µg/mL with Vero [14]; 20 µg/mL in the experiment on Vero [15]; 70 µg/mL in the experiment on Vero [16]; 70 µg/mL in the experiment with WI-38 [17]; more than 400 µg/mL in experiment [18].
